Like-named read-outs stand apart in the source and are kept apart here.
Tests used:
[1] = assay type: in vivo, healthy Korean male volunteers; conditions: for Pharmacokinetic effect on the co-administered drug: steady-state gemigliptin 50 mg, single-dose glimepiride 4 mg
Procedure, shortened: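 Randomized open-label crossover. Oral gemigliptin 50 mg once daily for 6 days with glimepiride 4 mg co-administered on day 7, versus single glimepiride 4 mg. Heparinized plasma was sampled to 24 h (days 6–7 at 0–14 h, day 8 at 0 h). LC–MS/MS; LLOQ 0.5 ng/mL gemigliptin, 1 ng/mL glimepiride. Non-compartmental AUC by linear-up/log-down trapezoidal method. Log-transformed GMRs with 90 % CI from mixed-effects ANOVA.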

Tolerability assessments = assay type: in vivo, healthy Korean male volunteers
Procedure, shortened: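 Subjects receiving more than one dose were included. Medical staff monitored adverse events after dosing. Vital signs were taken seated after ≥5 min rest. 12-lead ECG was recorded before blood sampling. Physical examinations were done, and hematology, biochemistry and urinalysis were drawn after >8 h fasting. Investigators judged abnormal findings for clinical significance and relation to study drug.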

[2] = cited from earlier work
cytochrome P450 (CYP) = conditions: cited from earlier work
[3] = stated as known, no reference given; cited from earlier work
[4] = cited from earlier work; for t max: oral
[5] = cited from earlier work; remark: listed apart in the source
[6] = single ascending-dose study, healthy volunteers, 50–400 mg
[7] = glimepiride 4 mg + gemigliptin 50 mg, day 7
[8] = glimepiride 4 mg single dose only
[9] = another study, subjects all Caucasian
[10] = single-dose 4 mg, healthy volunteers, ref Malerczyk et al. [20]
[11] = plasma, glimepiride 4 mg single dose only

N[C@@H](CC(=O)N1CCc2c(nc(C(F)(F)F)nc2C(F)(F)F)C1)CN1CC(F)(F)CCC1=O [Gemigliptin]
t max ([1]; male, human, plasma, oral, 50 mg, t max,ss, median (min–max), plasma, day 6, gemigliptin 50 mg once daily only): 1.5 h | AUC ([1]; male, human, plasma, po, 50 mg): 0.798 µg·h/mL | Cmax ([1]; male, human, plasma, po, 50 mg, C max,ss, mean (SD), plasma, day 6, gemigliptin 50 mg once daily only, oral): 0.0802 µg/mL | Pharmacokinetic effect on the co-administered drug [1]: nor did gemigliptin affect the pharmacokinetics of single-dose glimepiride | Adverse events during dosing (events and participants) (Tolerability assessments; repeated gemigliptin dosing, 50 mg/day, 23 participants): six AEs occurred in four participants | Adverse events considered possibly related to the study drug (Tolerability assessments; rhinorrhea, constipation, and headache): three AEs in three participants were considered possibly related to the study drug | half-life ([2]; day 1 of a previous study using 24 h sampling): 7.4 to 9.3 h | accumulation ([2]; previous multiple-dose study): accumulation was reported | half-life ([2]; previous multiple-dose study): approximately 17 h | half-life ([2]; previously reported by multiple-dose studies, sampling ≤72 h after the last dose): 16.6 to 20.1 h | mean t ½ [2, 6]: 16.7 to 21.3 h | t max [2, 6]: 0.5 to 5.1 h | inhibitory or induction potential (cytochrome P450 (CYP); gemigliptin and its metabolites, preclinical studies, ref Gemigliptin IB version 6.0, September 2012): very low | major metabolic route (cytochrome P450 (CYP); preclinical studies, ref Gemigliptin IB version 6.0, September 2012): via cytochrome P450 (CYP) 3A4 | effects on cytochromes (cytochrome P450 (CYP); stated as known, no reference given): no significant effects on cytochromes | protein binding [3]: no strong protein-binding characteristics

CCC1=C(C)CN(C(=O)NCCc2ccc(S(=O)(=O)NC(=O)N[C@H]3CC[C@H](C)CC3)cc2)C1=O [Glimepiride]
t max, median (min–max) [1, 7]: 3.0 (2.0–5.0) h | t max, median (min–max) [1, 8]: 4.0 (2.0–5.0) h | Pharmacokinetic effect on the co-administered drug [1]: no pharmacokinetic effects on steady-state gemigliptin | accumulation ([4]; after multiple dosing): without accumulation | oral absorption ([4]; after oral administration): completely absorbed | AUClast (geometric mean) [4, 9]: 8,753 ng · h/mL | geometric C max mean [4, 9]: 1,084 ng/mL | half-life [4]: < 5 h | accumulation ([4]; multiple doses, 1 day vs 7 days, T2DM patients): does not accumulate | t max ([4]; T2DM patients): 2.4 to 3.75 h | t max ([4]; healthy volunteers): 0.7 to 2.8 h | mean AUC [4, 10]: 1,297 μg/L · h | mean C max [4, 10]: 0.3078 µg/mL

CCC1=C(C)CN(C(=O)NCCc2ccc(S(=O)(=O)NC(=O)NC3CCC(CO)CC3)cc2)C1=O (stereo not drawn) [M1]
t max, median (min–max) [1, 7]: 4.0 (3.0–6.0) h | t max, median (min–max) [1, 8]: 4.0 (3.0–6.0) h | AUClast, mean (SD) [1, 11]: 189.88 (52.77) ng · h/mL | C max, mean (SD) [1, 11]: 28.26 (8.40) ng/mL

OC(Cn1cncn1)(Cn1cncn1)c1ccc(F)cc1F [fluconazole]
effect on plasma concentrations of glimepiride [5]: increase plasma concentrations of glimepiride

CC#CCn1c(N2CCC[C@@H](N)C2)nc2c1c(=O)n(Cc1nc(C)c3ccccc3n1)c(=O)n2C [linagliptin]
pharmacokinetics on coadministration of linagliptin and glyburide ([5]; linagliptin 5 mg/day × 6 days, glyburide single-dose 1.75 mg): not affected

N[C@@H](CC(=O)N1CCn2c(nnc2C(F)(F)F)C1)Cc1cc(F)c(F)cc1F [sitagliptin]
effect on the pharmacokinetics of glyburide [5]: does not affect the pharmacokinetics of glyburide
